# Compounds with a hit are over-represented: about 2.9% of the library has one in this group of screens.
# Calb FLC: affects C. albicans growth with fluconazole. C. albicans CaCi-2 (fluconazole-resistant clinical isolate) + fluconazole, Alamar Blue growth, 48 h. growth inhibition, % (concentration not given with the values). actives 0.57% (n = 300,000). AID 1979;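 active = growth inhibition above about 58% in most replicates, limit read from the data, passing the limit was not always enough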;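 also: all wells also contain fluconazole at 8 µg/ml as a sub-toxic cotreatment; 0% = median of DMSO wells and 100% = median of geldanamycin control wells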
# GalR3 antagonist: human GalR3 antagonism; O60755; HEK293 GalR3-CNG cAMP membrane potential fluorescence; galR3 body fused to GalR1 C-terminus; inhibition, % at 3 µM; actives 0.44% (n = 360,000); AID 651719;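 active = inhibition above the screen-wide average plus 3 SD, cut at about 13% in these data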;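 also: forskolin and galanin both at EC90 stimulate the cells; cAMP rise reported by CNG channel membrane potential dye signal; 0% = forskolin plus galanin with DMSO and 100% = forskolin alone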
# Target sequence (O60755 1-299 limits assumed): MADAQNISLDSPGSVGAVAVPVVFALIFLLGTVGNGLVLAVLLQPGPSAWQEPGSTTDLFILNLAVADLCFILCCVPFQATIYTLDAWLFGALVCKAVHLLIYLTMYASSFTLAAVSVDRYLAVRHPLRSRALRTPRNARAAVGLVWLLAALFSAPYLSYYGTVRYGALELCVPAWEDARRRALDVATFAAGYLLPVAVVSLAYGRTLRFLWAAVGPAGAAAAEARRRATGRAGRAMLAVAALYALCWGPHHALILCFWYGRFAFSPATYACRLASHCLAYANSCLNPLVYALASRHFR
# MC4R antagonist: human MC4R antagonism in cAMP assay | P32245 | MC4R-expressing cells, MTII-stimulated cAMP, LANCE TR-FRET | inhibition, % at 6.5 µM | actives 0.48% (n = 360,000) | AID 540295;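 active = inhibition above its plate's cutoff, the mean of tested wells on that plate plus 3 SD, cut at about 29% in these data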;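 also: 0% = Melanotan II alone and 100% = Melanotan II plus saturating MCL0020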
#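 Material: human MC4R-expressing U2OS cells. Probe or stimulus: Melanotan II challenge. Dosing: 6.5 µM single dose. Times: 30-min compound, 1-h challenge, 1-h detection, room temperature. Technique: TR-FRET with Eu-cAMP and labeled anti-cAMP, 671 nm. Replication: singlicate.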
# MC4R barr agon: agonists of human melanocortin 4 receptor (MC4R) beta-arrestin | U2OS MC4R beta-arrestin complementation, luminescence; percent of melanotan II response, DMSO zero | actives 0.98% (n = 360,000) | activation, % at 8.9 µM | P32245;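 active = activation above a per-plate cutoff, the mean activation of sample wells on that plate plus 3 SD, cut at about 8% in these data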
# H9c2 TAG inh: reduces triacylglycerol accumulation in H9c2 cells | Nile Red lipid (TAG) fluorescence; cells loaded with 200 µM oleic acid | inhibition, % at 12.5 µM | actives 0.66% (n = 230,000) | AID 651582;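 active = pattern-corrected inhibition of lipid staining of at least 50% with the nuclear-stain viability signal not falling by more than 50%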;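 also: 0% = DMSO wells and 100% = triacsin C control wells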
# Efflux pump inh: antifungal efflux pump inhibition, Nile Red retention; S. cerevisiae Candida pump triplex; inhibition, % at 10 µM; actives 0.44% (n = 330,000); AID 485275;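 active = plate passing quality check with inhibition over a set limit, or well fluorescence over plate mean plus 4 SD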;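 also: Nile Red retained in pooled yeast measured as flow cytometry median fluorescence; 0% = buffer negative control and 100% = Enniatin B positive control; higher means more Nile Red kept so more efflux inhibition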
# * = called active by the depositor; ? = inconclusive; . = not tested or not shown.
SMILES,Calb FLC,GalR3 antagonist,MC4R antagonist,MC4R barr agon,H9c2 TAG inh,Efflux pump inh
O=C(CCCN1C(=O)/C(=C\c2cccs2)SC1=S)Nc1ccccc1O,.,-3,-3,8.9*,7,.
Cc1cccc(NC(=S)N/N=C/c2cccc([N+](=O)[O-])c2)c1,-16,.,-6,-2,-5,0
CCCCNC(=O)C1c2ccccc2OCC(=O)N1Cc1cccnc1 (configuration not stated),.,-5,.,.,.,.
Cc1ccc(N=Nc2c(C)[nH]n(C(N)=S)c2=O)cc1C,-10,-1,6,-2,.,0
CS(=O)(=O)c1ccc(C(=O)OCC(=O)N2CCN(CCC3CCCCC3)CC2)cc1[N+](=O)[O-],.,-10,15,-3,4,.
Cc1[nH]c2c(C)cccc2c1CCNC(=O)c1ccc2c(c1[N+](=O)[O-])C(=O)c1ccccc1C2=O,5,-6,0,-3,52*,0
COc1ccccc1-c1nc(S(=O)(=O)c2ccccc2)c(N2CCCCC2)o1,16,-5,32*,-1,.,0
CN(C(=O)CSc1nnc(-c2ccco2)o1)C1CCCCC1,95*,2,6,-2,-21,0
COc1ccc(CC(=O)Nc2cccc(-c3nnc(-c4ccc(C)cc4)o3)c2)cc1OC,?,2,6,2,.,0
Cc1nn(-c2ccccc2)nc1C(=O)NN,-5,-4,0,1,5,0
COc1cc2c(cc1OC)-c1cc(OCc3cccnc3)nc(=O)n1CC2,.,2,0,1,24,.
O=C(CNC(=O)c1cccc(Cl)c1)NCC(c1cccs1)N1CCOCC1 (configuration not stated),.,1,8,1,-1,0
S=c1nc[nH]c2c1cnn2Cc1ccccc1,94*,-10,10,-2,.,0
COc1ccc(-c2nc(C#N)c(NCc3cccnc3)o2)cc1OC,-7,0,-5,-1,3,0
c1ccc(/N=C2\N=C(Nc3ccccn3)c3ccccc32)nc1,1,6,-5,0,51*,0
O=S(=O)(c1ccc2c(c1)OCCO2)N1CCN(Cc2ccc3c(c2)OCO3)CC1,-46,-6,-1,-1,0,0
COC(=O)c1ccc(-c2cccc(CN3CCN(c4ncc(Cc5ccccc5)cn4)CC3)c2)cc1,.,-2,.,.,.,.
COc1ccc(-c2cn[nH]c2-c2ccc(OCc3ccccc3)cc2O)cc1,-7,-4,6,9.3*,-1,0
COc1ccc(N2C(=O)C(Cl)=C(Nc3ccc(OC)cc3OC)C2=O)cc1,10,2,-3,13*,8,0
COC(=O)C1=C(C)N(Cc2ccccc2C(F)(F)F)C(=NCC2CC2)NC1c1ccc(F)cc1 (configuration not stated),.,-3,.,.,.,.
O=C1CCCCC/C1=N/Nc1ccc(OCc2ccccc2)cc1,94*,-5,6,0,-8,0
CC(C)NC(=O)C1(C)CCN1C(=O)C(c1ccccc1)c1ccccc1 (configuration not stated),.,-7,10,-2,-12,.
C=CC[C@@H](CC(=O)N[C@H](CO)Cc1ccccc1)C(=O)N[C@H](COC(=O)[C@@H](CC=C)CC(=O)OC(C)(C)C)Cc1ccccc1,.,-1,12,9.8*,27,0
O=S1(=O)CCN(Cc2ccncc2)CC1,.,-5,5,2,4,.
Cc1[nH]n(C(N)=S)c(=O)c1N=Nc1ccc(S(=O)(=O)N2CCCCCC2)cc1,104*,-3,10,-2,.,0
SMILES,Calb FLC,GalR3 antagonist,MC4R antagonist,MC4R barr agon,H9c2 TAG inh,Efflux pump inh
CCOC(=O)c1c(-c2ccccc2Cl)cn2ccccc12,91*,-7,-3,-2,.,0
Cc1ccc(OCCSCc2nc3ccccc3[nH]2)cc1,-6,18*,8,-2,1,0
CCOC(=O)Cn1nnnc1C(CC)N(Cc1cccs1)Cc1cc2cc(C)ccc2[nH]c1=O (configuration not stated),8,0,11,-1,11,0
Cc1cc(=O)oc2cc(OCC3CC(c4ccc(Cl)cc4)=NO3)ccc12 (configuration not stated),0,-7,12,0,.,0
O=C(Cc1ccccc1)Nc1ccc(NC(=O)c2ccc(Br)cc2)cc1,0,-2,13,4,9,0
O=C(NC(Cc1ccccc1)C(=O)NCc1ccccn1)c1ccco1 (configuration not stated),103*,-3,3,-2,.,0
O=C(CC[C@H]1O[C@@H](n2cnc3c(NC(=O)c4ccccc4)ncnc32)[C@H](O)[C@@H]1O)NCC1CCCCC1,.,-4,.,.,.,.
NS(=O)(=O)c1cccc(NC(=O)CSc2nc3ccccc3c(=O)n2CC2CCCO2)c1 (configuration not stated),.,-1,18,-1,-3,.
Cc1cc(C(=O)OCC(=O)Nc2nc(-c3ccccc3)cs2)c(C)o1,-11,-3,13,8.5*,28,0
CC(C)[C@@H]1NC(=O)[C@@H]2CSCCS(=O)(=O)N2C1=O,.,0,.,.,.,.
Cc1[nH]c2ccccc2c1CCNC(=O)c1ccc2c(c1[N+](=O)[O-])C(=O)c1ccccc1C2=O,33,-9,1,-4,24,0
CCN(CC)CCN(C(=O)c1ccc2ccccc2c1)c1nc2ccc(OC)cc2s1,99*,-3,8,0,.,0
COc1ccc(-c2cccc(C(=O)Nc3ccc(C)cc3)c2)cc1,-2,3,1,8.6*,-1,0
COCCn1c(=NC(=O)c2cc(Cl)sc2Cl)sc2cc(S(N)(=O)=O)ccc21,6,0,17,9.3*,.,0
CC1=C(C(=O)Nc2ccccc2)C(c2ccc(C)cc2)N=C(Nc2nc3ccccc3o2)N1 (configuration not stated),-11,-4,-5,9.9*,.,0
Cc1nn(CC(=O)NCCCc2ccccc2)c(C)c1[N+](=O)[O-],87*,4,-4,-2,2,0
CC(=O)C1CCC2C3CC=C4CC(SC(=N)N)CCC4(C)C3CCC12C (configuration not stated),.,-1,7,15*,21,.
Cc1nc(SCc2ccc(Cl)c(Cl)c2)ncc1C(=O)O,90*,-4,5,8,.,0
Cc1ccc(Cl)cc1-n1c(SCC(=O)NCCC2=CCCCC2)nc2n[nH]c(C)c2c1=N,?,-3,11,1,.,0

# Screening data deposited in PubChem by several laboratories.
